In the library only some 1.5% were active in any assay of this set; here they are far more common.
EP2 antag: inhibitors of human EP2 prostaglandin E2 receptor | P43116 | C6 glioma cells expressing human EP2, cAMP TR-FRET; cells stimulated with saturating PGE2 | inhibition, % at 25 µM | 260,000 compounds, 0.52% hits | AID 1422;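 active = percent inhibition above 40 after rounding to a whole number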;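 also: rat C6 glioma host cells with rolipram phosphodiesterase inhibitor present; the protocol text gives 20 µM as final concentration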
Target sequence (P43116 whole entry, looked up): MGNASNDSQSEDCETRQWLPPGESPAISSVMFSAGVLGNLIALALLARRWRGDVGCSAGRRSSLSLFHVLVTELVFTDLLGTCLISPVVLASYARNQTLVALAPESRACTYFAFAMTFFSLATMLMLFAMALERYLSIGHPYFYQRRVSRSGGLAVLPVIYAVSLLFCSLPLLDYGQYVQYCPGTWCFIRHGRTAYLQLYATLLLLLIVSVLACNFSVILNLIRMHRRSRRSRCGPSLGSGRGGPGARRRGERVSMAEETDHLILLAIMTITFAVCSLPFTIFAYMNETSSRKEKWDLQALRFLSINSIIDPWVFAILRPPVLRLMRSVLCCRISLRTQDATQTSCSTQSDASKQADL
ABCB1 inh: inhibitors of human ABCB1 transporter, ABCG2 counter-screen; inhibition, % at 6.6 µM; P08183; CCRF-Adr cells, JC-1 efflux, flow cytometry; 190,000 compounds, 0.067% hits; in the data active = inhibition above about 40%;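 also: higher value means more JC-1 retained so stronger ABCB1 efflux block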
RBBP9 inhibitor: human RBBP9 hydrolase inhibition; O75884; recombinant RBBP9, FP-Rh probe fluorescence polarization; inhibition, % at 7.94 µM; 220,000 compounds, 0.2% hits;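 active = inhibition above the campaign mean of all tested compounds plus 3 SD, cut at about 14% in these data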
Target sequence (O75884 whole entry, looked up): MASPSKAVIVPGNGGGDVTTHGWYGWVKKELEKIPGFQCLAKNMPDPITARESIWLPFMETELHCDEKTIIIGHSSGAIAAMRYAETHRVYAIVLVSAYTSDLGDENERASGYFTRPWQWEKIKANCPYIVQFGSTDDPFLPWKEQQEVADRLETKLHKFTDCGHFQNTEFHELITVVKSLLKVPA
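System: RBBP9 protein | Quantity: 2.5 µM RBBP9 dispensing solution, before mixing | Reagent: FP-Rh probe, 375 nM dispensing solution | Timing: Enzyme-compound preincubation 30 min, then probe labeling 45 min, 25 °C | Measured by: Fluorescence polarization | Read-out: % inhibition | Replication: One well per compound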
EP2 mod: modulates human prostaglandin E2 receptor EP2 signaling. P43116. 260,000 compounds, 0.83% hits. induction, % at 25 µM. EP2-expressing cells, cAMP HTRF FRET, PGE2 co-stimulation. AID 940;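 active = compounds whose cAMP rise, as percent of the full-agonist control response, exceeds 60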;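 also: rat C6 glioma line stably carrying human EP2 under a CMV promoter; the protocol text gives 20 µM as final concentration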
ABCG2 block: blocks JC-1 efflux by human ABCG2 transporter; Q9UNQ0; IgMXP3 cells, flow cytometry; inhibition, % at 6.6 µM; 190,000 compounds, 0.1% hits;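 active = inhibition above 80%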
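Read-out basis: Efflux inhibition in percent versus controls | Test system: ABCG2 IgMXP3 and barcoded ABCB1 CCRF-Adr cell mix | Quantity: 3 million cells/mL in well | Schedule: 10 min at 25 °C | Control set: Nicardipine as high control, DMSO as low control | Reagent: JC-1 as fluorescent efflux pump substrate | Signal: Flow cytometry of retained JC-1 fluorescence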
Numbers stand for hits; - = inactive; . = no result shown; ! = not active in a repeat.

SMILES	EP2 antag	ABCB1 inh	RBBP9 inhibitor	EP2 mod	ABCG2 block
N#CC(c1ccc(F)cc1)c1ccc(C(=O)c2ccccc2)cc1 (configuration not stated)	-	-	-	-	-
NCCc1ccc(O)c(O)c1	-	-	-	-	-
CN(C)/C=C1\C(=O)ON=C1c1ccccc1	-	-	-	-	-
O=C(c1c(F)cccc1Cl)N1CCCC(c2noc(-c3ccccn3)n2)C1 (configuration not stated)	-	.	.	-	.
COc1ccc2c(c1)cc(C)c1nn(CC(=O)Nc3c(C)nn(C)c3C)c(=O)n12	.	.	.	-	.
CCOc1c(Br)cc(C(N)=O)cc1OCc1ccccc1	-	-	-	62	-
COc1cc(/C=C/C(=O)OCC(=O)NCCN2C(=O)CSC2=O)ccc1OC(F)F	-	-	-	-	-
Cc1ccc(S(=O)(=O)N=Nc2c(O)[nH]c3cc(O)c(C(=O)O)cc23)cc1	41	.	.	-	.
O=C1c2cccc(O)c2C(=O)c2c(O[C@@H]3O[C@H](CO)[C@@H](O)[C@H](O)[C@H]3O)cccc21	52	.	.	-	.
Cc1onc(-c2c(F)cccc2Cl)c1C(=O)N[C@@H]1C(=O)N2[C@H]1SC(C)(C)[C@H]2C(=O)O	55	.	.	-	.
O=C(CSc1nc2ccccc2cc1Cc1ccccc1)NNC(=O)c1ccco1	-	.	.	-	.
COC(=O)CSc1cc(SCC(=O)OC)c(C#N)c(SCC(=O)OC)c1	55	-	-	-	-
Fc1ccc(-c2csc3ncnc(N4CCc5ccccc5C4)c23)cc1	-	-	-	64	-
C=C(C)CN1CCN(C(=O)CCn2c(-c3ccccn3)nc3ccccc32)CC1	-	.	.	-	.
Cc1ccc(-c2cc(C(=O)N/N=C/c3c[nH]c4ccccc34)[nH]n2)cc1	58	-	-	-	-
Cn1c(=O)c2[nH]c(CS(=O)(=O)Cc3nc4c([nH]3)c(=O)n(C)c(=O)n4C)nc2n(C)c1=O	50	.	.	-	.
O=C(O)CCC(O)=C1S(=O)(=O)OCCOS1(=O)=O	43	.	.	-	.
CCC1C(=NO)C(CC)C(c2ccccc2)NC1c1ccccc1 (configuration not stated)	-	-	-	63	-
CCc1cc2ccc(OC)cc2nc1SCC(=O)Nc1ccccc1C	-	.	.	80	.
Cc1cc(C)c2[nH]c(=O)c(CN(Cc3ccco3)C(c3nnnn3C(C)(C)C)C(C)C)cc2c1 (configuration not stated)	-	.	.	70	.
Cc1cccc2cc(C(c3nnnn3CC3CCCO3)N3CCCC3)c(=O)[nH]c12 (configuration not stated)	-	.	.	-	.
O=C1CCC(c2ccccc2)=NN1c1nc2ccccc2s1	56	.	.	-	.
CC(C)(C)C(=O)N1CCC(n2nnc3cccnc32)CC1	.	.	.	-	.
Cc1nnc2nc(-c3ccccc3)nc(-c3ccccc3)n12	-	.	-	82	.
O=C1c2ccccc2-c2nc3ccccc3c(=O)n21	-	.	.	-	.
SMILES	EP2 antag	ABCB1 inh	RBBP9 inhibitor	EP2 mod	ABCG2 block
COC(=O)c1cc2ccsc2n1Cc1nc(-c2cccc(Cl)c2)oc1C	-	-	-	61	-
Cn1c(=O)c2c(nc(N3CCCCC3)n2CCSc2nc3ccccc3s2)n(C)c1=O	-	-	-	-	-
CCCCSc1nc(C)nc2c1c(=O)n(C)c(=O)n2C	-	-	-	63	-
Cc1ccc(CN(CCCn2ccnc2)Cc2cccn2-c2cccc(F)c2)o1	-	.	.	62	.
Nc1ncnc2nc[nH]c12.Nc1ncnc2nc[nH]c12.[Cl][Pt]([Cl])([Cl])[Cl]	47	.	.	-	.
CCCCOc1ccc(/C(O)=C2/C(=O)C(=O)N(Cc3cccnc3)C2c2ccncc2)c(C)c1 (configuration not stated)	-	-	-	61	-
CC(=O)N1CCCc2cc(C(O)CN3CCN(c4ccc(F)cc4)CC3)ccc21 (configuration not stated)	-	.	.	-	.
COC(=O)c1c(NC(=O)c2ccc3c(c2)OCO3)sc(C(=O)Nc2ccccc2C)c1C	-	.	.	-	.
CC1CCCN(C(=O)CSc2nc3c(c(=O)n(C)c(=O)n3C)n2Cc2ccc(F)cc2)C1 (configuration not stated)	-	.	.	-	.
N#CC(c1ccccc1)c1ccc(C(=O)c2ccc(F)cc2)cc1 (configuration not stated)	-	-	-	62	-
Cc1cccc(-n2c(SCC(=O)NCc3ccc4c(c3)OCO4)nc3ccccc3c2=O)c1	-	-	-	-	-
NC(=O)c1oc2ccccc2c1NC(=O)c1nc2ccccc2s1	-	-	-	-	-
CCn1c(SCC(=O)Nc2cc(C)on2)nc2sc3c(c2c1=O)CCCC3	.	-	-	-	-
CCC(NC(C)C)C(O)c1ccc(O)c(O)c1 (configuration not stated)	-	-	-	61	-
COCCCNC(=O)c1c(NC(=O)c2ccccc2)sc2c1CCCC2	-	.	.	65	.
CC(C)Sc1nc(N2CCOCC2)c2c(c1C#N)CC(C)(C)N(C)C2	-	-	-	-	-
Fc1ccc(C2CC(c3ccco3)=Nc3ccccc3S2)cc1 (configuration not stated)	-	-	-	62	-
Cc1ccc(NC(=S)N(Cc2cc3c(C)cc(C)cc3[nH]c2=O)CC2CCCO2)c(C)c1 (configuration not stated)	-	.	.	-	.
Cc1cc(Cl)ccc1Nc1sc(C(=O)c2cc3cc(Cl)ccc3o2)c(N)c1C#N	51	.	.	-	.
CCNC(=O)c1c(NC(=O)c2cccs2)sc2c1CCCC2	-	.	.	-	.
COc1ccccc1CNC(=O)CSc1nc(-c2ccco2)cc(C(F)(F)F)n1	-	.	.	-	.
Cc1nonc1CN1CCN(CC2(c3ccc(Cl)cc3)CC2)CC1	-	.	.	-	.
CC1C(=NO)C(C)C(c2ccccc2)NC1c1ccccc1 (configuration not stated)	-	.	-	-	.
CC(C)=CCc1c(O)cc(C)oc1=O	-	.	.	-	.
O=C(COC(=O)/C=C/c1cccs1)Nc1nc(-c2ccccc2)cs1	-	-	-	-	-
SMILES	EP2 antag	ABCB1 inh	RBBP9 inhibitor	EP2 mod	ABCG2 block
CCc1cccc(CC)c1NC(=O)CSc1nc2cc3c(cc2cc1C#N)OCCO3	-	.	.	63	.
CN1CCN(Cc2nc3ccccc3c(=O)n2Cc2nc(-c3ccc([N+](=O)[O-])cc3)cs2)CC1	49	-	-	-	-
Nc1cc(-c2ccco2)nn(CC(=O)Nc2ccc(N3CCCCC3)cc2)c1=O	-	.	.	-	.
O=S(=O)(NCCC(c1ccccc1)c1ccc2c(c1)OCO2)c1cccnc1 (configuration not stated)	-	.	.	-	.
Cc1ccnc(-n2cccc2CN(CCCn2ccnc2)Cc2ccc(C)o2)c1	-	.	.	-	.
CC(=O)Nc1cccc(NC(=O)CSc2nnc3c(C)cc4ccccc4n23)c1	-	.	.	-	.
N#C/C(=C\c1cccnc1)c1ccc(Br)cc1	-	.	-	-	.
COc1cc(C2Nc3c(Cl)cc(Cl)cc3C3C=CCC32)cc(OC)c1OC (configuration not stated)	-	.	.	62	.
COc1ccc2cc(C#N)c(SCC(=O)NCCc3ccc(OC)c(OC)c3)nc2c1	-	.	.	-	.
Cc1cc(N/N=C/c2ccccc2O)nc(-c2ccccc2O)n1	60	-	-	-	-
O=C(Nc1ccc(-c2ocnc2C(=O)N2CCCC2)cc1)c1cccs1	-	.	.	-	.
CN1CC(C(=O)Nc2ccc(-c3cn4c5c(nnc4n3)CCCC5)cc2)CC1=O (configuration not stated)	-	.	.	-	.
CCc1cc2ccccc2nc1SCC(=O)Nc1ccccc1C(F)(F)F	-	.	.	61	.
CC(C)NC[C@@H](O)c1ccc(O)c2ncccc12	-	.	.	-	.

Assay outcomes from PubChem.
